{
  "source": "ChEMBL document CHEMBL1123896",
  "about": "(J Med Chem, 1987)",
  "key": {"[1]": {"assay": "Apparent lipophilicity (log kw) at pH 7.5", "type": "physicochemical", "settings": "buffer", "method_in_brief": "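Measured at pH 7.5 by RP-HPLC. Capacity factors were extrapolated to 0% methanol, and the resulting log kw was taken as apparent lipophilicity. Values that could not be measured were estimated from derived fragmental values.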"}, "[2]": {"molecular_target": "D(2) dopamine receptor (Rattus norvegicus) (UniProt P61169)", "sequence (P61169 whole entry)": "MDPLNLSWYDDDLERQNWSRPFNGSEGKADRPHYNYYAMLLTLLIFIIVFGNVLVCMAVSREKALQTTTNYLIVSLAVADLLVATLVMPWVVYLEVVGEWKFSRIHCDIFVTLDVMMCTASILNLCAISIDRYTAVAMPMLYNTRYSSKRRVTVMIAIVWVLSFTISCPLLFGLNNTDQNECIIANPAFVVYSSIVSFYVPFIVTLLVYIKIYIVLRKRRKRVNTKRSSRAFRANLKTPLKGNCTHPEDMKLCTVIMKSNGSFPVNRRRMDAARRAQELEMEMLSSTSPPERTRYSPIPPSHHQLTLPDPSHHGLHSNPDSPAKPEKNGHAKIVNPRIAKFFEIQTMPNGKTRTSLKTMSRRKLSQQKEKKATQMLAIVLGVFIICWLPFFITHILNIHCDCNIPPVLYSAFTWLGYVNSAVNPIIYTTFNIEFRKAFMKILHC"}, "[3]": {"molecular_target": "D(2) dopamine receptor (Rattus norvegicus) (UniProt P61169)", "assay": "Eudisimic index was determined for the compound against Dopamine receptor D2", "method_in_brief": "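Eudismic index is the log of the eutomer/distomer affinity ratio, calculated as pIC50(eutomer) − pIC50(distomer) for each enantiomer pair. The pIC50 values come from displacement of specific [3H]spiperone binding at the dopamine D2 receptor.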"}, "[4]": {"molecular_target": "Sigma non-opioid intracellular receptor 1 (Rattus norvegicus) (UniProt Q9R0C9)", "sequence (Q9R0C9 whole entry)": "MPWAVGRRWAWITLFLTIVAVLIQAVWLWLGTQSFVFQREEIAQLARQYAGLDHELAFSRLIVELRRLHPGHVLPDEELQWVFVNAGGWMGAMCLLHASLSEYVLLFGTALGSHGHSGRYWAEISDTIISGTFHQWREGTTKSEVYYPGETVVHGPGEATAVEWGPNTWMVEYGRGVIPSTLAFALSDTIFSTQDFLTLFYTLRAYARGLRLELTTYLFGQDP", "assay": "Eudisimic index was determined for the compound against sigma receptor", "method_in_brief": "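Eudismic index is the log of the eutomer/distomer affinity ratio, calculated as pIC50(eutomer) − pIC50(distomer) for each enantiomer pair, using σ-receptor binding pIC50 values.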"}, "[5]": {"assay": "Selectivity pIC50 (sigma)-pIC50(D2)"}, "[6]": {"molecular_target": "Sigma non-opioid intracellular receptor 1 (Rattus norvegicus, UniProt Q9R0C9)", "sequence (Q9R0C9 whole entry)": "as above", "assay": "Binding affinity against sigma receptor"}, "D(2) dopamine receptor": {"molecular_target": "D(2) dopamine receptor (Rattus norvegicus, UniProt P61169)", "sequence (P61169 whole entry)": "as the sequence (P61169 whole entry) above", "assay": "Binding affinity for dopamine receptor D2 was evaluated by the ability to displace [3H]spiperone"}},
  "data": [
    {"compound": "CC(C)N1CCC[C@H](c2cccc(O)c2)C1", "values": [
      {"measurement": "Log kw", "setting": "[1]", "value": 0.84},
      {"measurement": "EI", "setting": "[2]", "value": 0.07},
      {"measurement": "EI", "setting": "[3]", "value": 1.53}
    ]},
    {"compound": "CCCN1CCC[C@H](c2cccc(O)c2)C1", "values": [
      {"measurement": "Log kw", "setting": "[1]", "value": 1.05},
      {"measurement": "EI", "setting": "[4]", "value": 0.71},
      {"measurement": "EI", "setting": "[3]", "value": 0.61}
    ]},
    {"compound": "Oc1cccc([C@H]2CCCNC2)c1", "values": [
      {"measurement": "Log kw", "setting": "[1]", "value": 0.41},
      {"measurement": "Selectivity", "setting": "[5]", "value": -1.02},
      {"measurement": "EI", "setting": "[4]", "value": 0.53},
      {"measurement": "EI", "setting": "[3]", "value": 0.6}
    ]},
    {"compound": "CC(C)N1CCC[C@@H](c2cccc(O)c2)C1", "values": [
      {"measurement": "Log kw", "setting": "[1]", "value": 0.84},
      {"measurement": "Selectivity", "setting": "[5]", "value": 0.23}
    ]},
    {"compound": "CCN1CCC[C@@H](c2cccc(O)c2)C1", "values": [
      {"measurement": "Log kw", "setting": "[1]", "value": 0.84}
    ]},
    {"compound": "CN1CCC[C@@H](c2cccc(O)c2)C1", "values": [
      {"measurement": "Log kw", "setting": "[1]", "value": 0.94},
      {"measurement": "Selectivity", "setting": "[5]", "value": 0.01},
      {"measurement": "IC50", "setting": "[6]", "value": 1910, "unit": "nM"},
      {"measurement": "IC50", "setting": "D(2) dopamine receptor", "value": 1950, "unit": "nM"}
    ]},
    {"compound": "CCCN1CCC[C@@H](c2cccc(O)c2)C1", "note": "[PRECLAMOL]", "values": [
      {"measurement": "Log kw", "setting": "[1]", "value": 1.05}
    ]},
    {"compound": "Oc1cccc([C@@H]2CCCN(CCc3ccccc3)C2)c1", "values": [
      {"measurement": "Log kw", "setting": "[1]", "value": 2.27},
      {"measurement": "Selectivity", "setting": "[5]", "value": 0.44}
    ]},
    {"compound": "CCN1CCC[C@H](c2cccc(O)c2)C1", "values": [
      {"measurement": "Log kw", "setting": "[1]", "value": 0.84}
    ]},
    {"compound": "Oc1cccc([C@H]2CCCN(CCc3ccccc3)C2)c1", "values": [
      {"measurement": "Log kw", "setting": "[1]", "value": 2.27},
      {"measurement": "EI", "setting": "[4]", "value": 0.3},
      {"measurement": "EI", "setting": "[3]", "value": 1.45}
    ]},
    {"compound": "Oc1cccc([C@@H]2CCCNC2)c1", "values": [
      {"measurement": "Log kw", "setting": "[1]", "value": 0.41},
      {"measurement": "Selectivity", "setting": "[5]", "value": -0.95}
    ]},
    {"compound": "CCCCN1CCC[C@H](c2cccc(O)c2)C1", "values": [
      {"measurement": "Log kw", "setting": "[1]", "value": 1.41},
      {"measurement": "EI", "setting": "[4]", "value": 0.54},
      {"measurement": "EI", "setting": "[3]", "value": 0.99}
    ]},
    {"compound": "CCCCN1CCC[C@@H](c2cccc(O)c2)C1", "values": [
      {"measurement": "Log kw", "setting": "[1]", "value": 1.41},
      {"measurement": "Selectivity", "setting": "[5]", "value": 0.95}
    ]},
    {"compound": "CN1CCC[C@H](c2cccc(O)c2)C1", "values": [
      {"measurement": "Log kw", "setting": "[1]", "value": 0.96},
      {"measurement": "EI", "setting": "[4]", "value": 0.71},
      {"measurement": "EI", "setting": "[3]", "value": 0.32}
    ]}
  ]
}
